Among the data in ChEMBL document CHEMBL4513216, “Probing the Open Global Health Chemical Diversity Library for Multistage-Active Starting Points for Next-Generation Antimalarials” (ACS Infect Dis, 2020) are cytotoxicity values, retold here.

A short description of the series: Toxicity liver stage against HepG2, at 10uM. The series is classed as cell-based. Details: test concentration 10 uM, cell line HepG2-A16-CD81EGFP. The note with it: human, HepG2-A16-CD81EGFP cells; read-out: INHIBITION
In outline:
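Uninfected HepG2-A16-CD81EGFP cells, 3 × 10^3 per well, 1536-well, plated on prespotted compound at 10 μM final, parasite-free screening media added to match infected plates; puromycin 10 μM positive, DMSO 0.5% negative; run in parallel with 48 h PbLuc assay at 37 °C, 5% CO2; viability by CellTiter-Glo luminescence, normalized to controls.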
As to `Fc1ccc(C2CN(c3ncnc4nc[nH]c34)CCO2)cc1` (stereo unspecified), the cytotoxicity at 10 µM came out at 13.1%. For `CC(=O)NC[C@@H]1C=C(C)[C@H](CC(=O)NCc2cccnc2)C[C@H]1C(C)C` the value was 4.33%; for `CC1=Nc2c(c(=O)[nH]n2C(C)C)C(c2cccc(OC(F)F)c2)S1` (stereo unspecified), 8.13%. As to `CCCc1cc(=O)[nH]c2nnc(SCC(=O)OC)n12`, the cytotoxicity at 10 µM turned out to be 12.2%. The result for `Cc1ccc(S(=O)(=O)Nc2ccc(-n3nnn(C)c3=O)cc2)cc1` reads -4.1%; that for `Cn1nc(CN2CCOCC2)c2c1CN(C(=O)c1ccc[nH]1)C2`, 8.46%; that for `CCS(=O)(=O)N1CCC2(CN(C(=O)c3cn(C)cn3)C2)C1`, 6.4%.

In the case of `O=C(NCCN1CCCC1)c1cc2c(s1)CCN2C(=O)c1ccccc1`, the cytotoxicity at 10 µM stood at 0.559%.

On to `O=C(C1CCOCC1)N1CCc2ncnc(-c3ccccc3)c2CC1`, for which the cytotoxicity at 10 µM was -6.09%. As to `O=C(Cc1ccccc1)N1CCn2cc(Cn3cncn3)nc2C1`, the cytotoxicity at 10 µM is -137%.

Regarding `Cc1cccc(NC(=O)c2csc(NCC(C)C)n2)n1`, the cytotoxicity at 10 µM is -3.33%.

`O=C(Cn1nc2c(cc1=O)CCCC2)N[C@@H](Cc1ccccc1)C(=O)O`: the cytotoxicity at 10 µM is 3.17%. For `COc1ccc(NCc2nc(=O)n(CCC(C)C)[nH]2)cc1` the value was -2.9%; for `Cc1nn(CCNC(=O)c2cc(C3CC3)[nH]n2)c(C)c1Cl`, -3.73%; for `COc1ccc2c(=O)ccn(CC(=O)O)c2c1`, 10.2%.

For `CC(=O)N1CCCC(c2nccnc2Nc2nc(C)cc(C)n2)C1` (stereo unspecified), the cytotoxicity at 10 µM turned out to be 1.43%. `O=C(c1cncs1)N1CCCC1c1ccn[nH]1` (stereo unspecified): the cytotoxicity at 10 µM is -11.9%. As to `CCCC(=O)N1CCC(c2ncc3c(n2)CCNC3)CC1`, the cytotoxicity at 10 µM is -23.1%. The result for `Cc1ncncc1C(=O)N1CCCC(c2[nH]ncc2S(C)(=O)=O)C1` (stereo unspecified) reads -4.41%; that for `Cc1nn(C)c(C)c1NC(=O)CNC(c1ccccc1)C1CCCC1` (stereo unspecified), -0.0764%; that for `CC(C)c1ccc(OCCC(=O)N(C)CC(=O)N(C)C)cc1`, 4.72%. As for `Cc1noc(C)c1CN(C)C(=O)C1CCCN1S(N)(=O)=O` (stereo unspecified), the cytotoxicity at 10 µM stood at 7.89%. As to `NC(=O)C1CCN(S(=O)(=O)c2cnn(-c3ccccc3)c2)CC1`, the cytotoxicity at 10 µM was 8.51%. For `Cc1c(NC(=O)CN(C)S(C)(=O)=O)cccc1OC1CCCC1` the value was -0.302%. `CNC(=O)CN(C)CC1(c2ccc(Br)cc2)CC1`: the cytotoxicity at 10 µM was determined as 3.89%.

`c1cc2c(cc1CN1CCN(Cc3noc(C4CC4)n3)CC1)OCO2`: the cytotoxicity at 10 µM came to 15.8%.

On to `Cc1cscc1C(=O)Nc1cncnc1N(C)C`, for which the cytotoxicity at 10 µM was found to be 0.137%.

Take `CN(C)C1CCCN(C(=O)NCCNC(=O)C2CCCC2)C1` (stereo unspecified): the cytotoxicity at 10 µM was -7.4%. The result for `CN(Cc1ccco1)C(=O)NC(Cn1ccnc1)C(C)(C)C` (stereo unspecified) reads -3.36%; that for `Cc1noc(C)c1C(=O)NCCN1CCOCC1`, -10.9%. `N#Cc1ccccc1N1CCN(C(=O)NCCN2CCOCC2)CC1`: the cytotoxicity at 10 µM came out at 1.08%.

For the molecule `COC(=O)N1CCC(Nc2cccc(F)c2C#N)CC1`, the cytotoxicity at 10 µM is 18.1%. The result for `COc1cc(CNC(=O)C(C)SC)cc(Br)c1OC` (stereo unspecified) reads 0.247%; that for `COCCCNC1CCCN(c2ccc(C)nn2)C1` (stereo unspecified), -9.9%; that for `Cc1nc(CN2CCC(CNC(=O)Nc3ccccc3)CC2)oc1C`, 3.54%. The result for `c1ccc(-c2cc(CN3CCc4cncnc4C3)on2)cc1` reads 11.3%; that for `Cc1ccc(Cl)cc1NC(=O)C1CC(=O)N(Cc2ccccn2)C1` (stereo unspecified), 4.67%; that for `COCc1csc(NC(=O)N2CCC(Cc3cnn(C)c3)C2)n1` (stereo unspecified), 3.13%. For the molecule `O=C1OCCN1CCS(=O)(=O)c1cccc(Br)c1`, the cytotoxicity at 10 µM was found to be 6.29%. For `Cc1ccc(-n2ccnc2)c(C(=O)NCCCN(C)C)c1` the value was -152%.

For the molecule `CNC(=O)C(NC(=O)CCc1cccc(OC2CCCC2)c1)C(C)C` (stereo unspecified), the cytotoxicity at 10 µM is 10.9%. For `CCn1cc(S(=O)(=O)N2CCC(C)Sc3ccccc32)cn1` (stereo unspecified) the value was 3.34%; for `N#Cc1ccc(N2CCCN(c3nccs3)CC2)nc1`, 32.5%; for `CC(Cn1ccnc1)NC(=O)NCCN1CCc2ccccc2C1` (stereo unspecified), 7.65%. The result for `Cc1sc(CS(C)(=O)=O)nc1-c1ccc(Cl)cc1` reads -4.07%; that for `OCC1CN(Cc2nc(C(F)(F)F)cs2)c2ccccc2O1` (stereo unspecified), 3.97%.

For `CC(=O)NC1CCCN(C(=O)CNc2cc(Cl)cc(Cl)c2)C1` (stereo unspecified), the cytotoxicity at 10 µM is -1.68%. For `O=C(NCc1ccc(F)cc1)N1CCC(C2OCCO2)CC1`, the cytotoxicity at 10 µM is -2.39%. `CS(=O)(=O)Nc1ccc2c(c1)NC(=O)CC2c1cnn2cccnc12` (stereo unspecified): the cytotoxicity at 10 µM is -1.77%. For `CN1CCN(Cc2c(Cl)ccc(O)c2Cl)CC1C(=O)O` (stereo unspecified) the value was 9.46%; for `CC(C)(C)c1ncc2c(n1)CN(C(=O)c1ccc3[nH]cnc3c1)C2`, -2.62%. Consider `COCCN1CCN(Cc2nc3c(s2)CCCC3)[C@H]2CS(=O)(=O)C[C@H]21`, for which the cytotoxicity at 10 µM amounted to 6.81%. On to `Cc1ncc(CC(=O)N2CCCC(COc3ccc(F)cc3)C2)c(=O)[nH]1` (stereo unspecified), for which the cytotoxicity at 10 µM is -142%. For the molecule `O=C(C1CNCCN1C(=O)CCOc1ccccc1)N1CCCC1` (stereo unspecified), the cytotoxicity at 10 µM is -7.42%. For `CCc1nc2c(c(N3CCOCC3)n1)CCN(C(=O)N1CCCC1)CC2` the value was 7.6%; for `C[C@@H]1CN(C(=O)CCc2cnn(C)c2)C[C@@]1(O)C1CCC1`, -11.4%. As for `c1cc(N2CCC(c3nnc(Cn4ccnc4)n3C3CC3)CC2)ccn1`, the cytotoxicity at 10 µM was -4.31%. Regarding `COc1nc(C)c(C(=O)N2CCN(c3ncccc3C)CC2)s1`, the cytotoxicity at 10 µM came out at 2.87%. The result for `Cc1noc(C)c1CN1CC2(CCN(Cc3c[nH]cn3)CC2)CC1=O` reads 8.62%; that for `N#CC1(C(=O)N2C[C@H](Nc3ncccn3)[C@@H](C3CC3)C2)CCOCC1`, 5.44%; that for `CS(=O)(=O)N1CCC(Oc2ccc(C(=O)NCCC(N)=O)cc2Cl)CC1`, -1.28%.

With `COc1ccnc(CNc2nc(C)nc(C)c2C)c1`, the cytotoxicity at 10 µM was -1.7%. In the case of `CC(C)N1CCCC2(CCN(Cc3nncn3C(C)C)C2)C1=O` (stereo unspecified), the cytotoxicity at 10 µM was -108%. For `Cc1nn(C)c(C)c1-c1nc2cc(S(=O)(=O)N3CCCC3)ccc2n1C` the value was -6.05%.

For `Cc1cc(CN2CCC(CNC(=O)c3cnc(C)nc3C)C2)[nH]n1` (stereo unspecified), the cytotoxicity at 10 µM is -140%. With `COc1ccc(F)c(CN2CCC3(CCC(=O)N(CC(N)=O)C3)CC2)c1`, the cytotoxicity at 10 µM was determined as 12%. With `NC(=O)CN1CCC(C(=O)N2CCCC(OCc3cccnc3)C2)CC1` (stereo unspecified), the cytotoxicity at 10 µM is -1.88%. As to `CCC1CN(C(=O)CN2CCN(c3nccc(OC)n3)CC2)CCO1` (stereo unspecified), the cytotoxicity at 10 µM is -6.21%. For the molecule `CC(C(=O)NC(N)=O)N(C)CCCc1cc(-c2ccccc2)no1` (stereo unspecified), the cytotoxicity at 10 µM was -8.63%. For `Cc1noc(C)c1C(=O)N1CCCC(c2cc(C(F)(F)F)[nH]n2)C1` (stereo unspecified) the value was -0.855%; for `Cc1cc(NC(=O)CN2CCCC2c2c(C)nn(C)c2Cl)on1` (stereo unspecified), -0.945%; for `CCc1nnc2n1CCN(Cc1csc(NC(C)=O)n1)C2`, -1.45%. The result for `Cc1ncc(CN2CCC(N(C)Cc3noc(C4CC4)n3)C2)s1` (stereo unspecified) reads -3.16%; that for `CCN1CCN(C(=O)COCc2cccc(OC)c2)CC1`, -11.5%; that for `CN(Cc1ccco1)C(=O)c1cccc(N2CCCC2=O)c1`, -4.5%. The result for `CCc1nc(C2CCCN2Cc2cc(=O)n(C)c(=O)n2C)no1` (stereo unspecified) reads -11.5%; that for `Cc1ccc(NC2CCN(C(=O)COC3CCCC3)CC2)nn1`, 2.31%. Take `O=C(NCc1ccccc1)NCC(O)c1cccc(F)c1` (stereo unspecified): the cytotoxicity at 10 µM is -5.09%. The result for `CC(NC(=O)Cn1ccc(=O)n(C)c1=O)c1ccccc1F` (stereo unspecified) reads -10.6%. The result for `CC(=O)Nc1nc(C(=O)N2CCCCC2Cn2cccn2)cs1` (stereo unspecified) reads -31.4%. On to `Cc1nc(CN(C)C2CCN(Cc3ccc(C(N)=O)cc3)C2)no1` (stereo unspecified), for which the cytotoxicity at 10 µM was -12.7%.

Turning to `Cc1nn(C)c(N2CCOCC2)c1CNCc1ccnn1C`, the cytotoxicity at 10 µM is -1.66%.

As for `Cc1nc(CN2CCCN(C(=O)c3c(C)noc3C)CC2)cs1`, the cytotoxicity at 10 µM is -2.87%. Regarding `O=C(CS(=O)(=O)c1ccccc1Cl)NC1CCCCNC1=O` (stereo unspecified), the cytotoxicity at 10 µM was -13.2%.

For `COc1ccc(CCC(=O)N2CCCC2Cn2cc(C)cn2)cc1F` (stereo unspecified), the cytotoxicity at 10 µM turned out to be 2.36%. The result for `O=C(NCc1cnc2n1CCN(Cc1ccsc1)CC2)C1CCC1` reads -2.53%; that for `Cc1ccc(O[C@@H]2C[C@H]3CN(C(=O)c4cnccn4)CCN3C2)cc1`, 1.12%.

With `COCCN1CCc2cc(C(=O)N(C)C)c(NCC3CC3)nc2CC1`, the cytotoxicity at 10 µM stood at 4.44%.

`Cc1cccc(CN2CCc3ncnc(N4CCCC4)c3CC2)n1`: the cytotoxicity at 10 µM is -145%. The result for `CC(C)N1CCOCC2(CCCN(C(=O)c3cn(C)cn3)C2)C1` (stereo unspecified) reads 1.88%.

In the case of `Cn1cc(CN2C[C@H](Oc3ncccc3F)[C@H]3OCCC[C@H]32)cn1`, the cytotoxicity at 10 µM was determined as 2.72%. The result for `CN(C)C(=O)CN1CCCC2(CCN(c3ccc(C#N)cn3)C2)C1` (stereo unspecified) reads 4.01%.

With `CC(C)C(=O)N1CCC[C@]2(C(=O)N(C)C)CN(c3ccccn3)C[C@@H]2C1`, the cytotoxicity at 10 µM turned out to be 30.7%. For `O=C1[C@@H]2CC[C@@H](CN(Cc3nnc(C4CC4)o3)C2)N1Cc1cscn1` the value was 9.57%; for `Cc1oc(C(C)C)cc1C(=O)N1C[C@@H]2CC[C@H]1CN(c1ncccn1)C2`, -126%; for `CC1CCCCN1S(=O)(=O)NCCNC(=O)c1ncccc1O` (stereo unspecified), 2.34%.
